Results: paper PMC4109288 (Lancet, 2012)
Marks after values point to notes of the source that are not given here.

What was measured:
[1] = Phase I trial: safety and tolerability, adverse events; settings: in vivo
[2] = system: tumour FDG uptake; assay: FDG-PET imaging at baseline and Week 2; assay type: in vivo, human; settings: 35 mg QD–300 mg BID, Week 2
Outline: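 Pharmacodynamic FDG-PET imaging at baseline and on Day 15 of daily dabrafenib-class dosing. Patients were in the accelerated dose-titration cohorts, which started at 12 mg daily on 21-day cycles.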

[3] = system: V600 BRAF-mutant melanoma with untreated brain metastases; assay: RP2D expansion, brain lesion assessment by MRI and PFS; assay type: in vivo, human
Outline: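 Expansion cohort of patients with asymptomatic, untreated brain metastases ≥3 mm and no prior resection, stereotactic radiosurgery or whole-brain radiotherapy, given 150 mg BID. BRAF was centrally genotyped. Lesions were imaged by gadolinium-enhanced T1-weighted MRI, first at 6 weeks and then every 9 weeks. Sum of diameters of lesions ≥3 mm at baseline was expressed as % change from baseline. RECIST 1.0 applied. PFS by Kaplan–Meier.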

[4] = system: non-V600E BRAF-mutant melanoma; assay: Tumour response and PFS in melanoma with non-V600E BRAF mutations; assay type: in vivo, human
Outline: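 Melanoma patients with V600K or non-V600 or complex BRAF mutations, treated at all dose levels (titration from 12 mg daily, 21-day cycles). Response was assessed by RECIST 1.0 with restaging at 9 or 6 weeks, then every 9 weeks, and 95% exact CIs were given. PFS was estimated by Kaplan–Meier from first dose. Treatment duration ran from first dose to last dose or the 25 March 2011 data cut.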

[5] = system: BRAF wild-type melanoma; assay: Tumour response in BRAF wild-type melanoma; assay type: in vivo, human; settings: three patients with BRAF wild-type melanoma
Outline: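 Patients had histologically confirmed incurable solid tumours, ECOG ≤1, and received accelerated dose titration from 12 mg daily on 21-day cycles until progression or intolerable toxicity. Response was assessed by RECIST 1.0. Baseline imaging was within 35 days. Restaging was at 9 weeks (escalation) or 6 weeks (expansion), then every 9 weeks.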

[6] = cited from earlier work; for Penetration of the blood-brain barrier: in vivo
[7] = system: BRAF-mutant metastatic melanoma; settings: cited from earlier work
[8] = system: K601E BRAF-mutant cell line; settings: cited from earlier work
[9] = among the eight patients who progressed

## CC(C)(C)c1nc(-c2cccc(NS(=O)(=O)c3c(F)cccc3F)c2F)c(-c2ccnc(N)n2)s1 [dabrafenib, Dabrafenib]
[1]; human
  Patients experiencing AEs higher than grade 2: 24%
  Patients requiring dose reductions: 7%
  Patients requiring dose reductions for fatigue: 2%
  Patients requiring dose reductions for neutropenia: 1%
  Patients requiring dose reductions for pyrexia: 3%
  Patients with arthralgia of grade 2 or higher: less than 5%
  Patients with dose-limiting toxicities (DLTs): three of 20
  Patients with pyrexia as a serious AE: 4%
  Patients with treatment-related actinic keratosis: 10%
  Patients with treatment-related fatigue grade 2 or higher: 8%
  Patients with treatment-related hyperkeratosis: 26%
  Patients with treatment-related hyperkeratotic lesions of grade 2 or above: 3%
  Patients with treatment-related pyrexia: 20%
  Patients with treatment-related pyrexia grade 2 or higher: 6%
  Range of onset of cutaneous SCC: 9 to 217 days
  Range of time to first pyrexia: 1 to 532 days
  Treatment-related cutaneous squamous cell carcinoma, grade 2 or higher, Total: 20 (11) ^* n (%)
  Treatment-related cutaneous squamous cell carcinoma, toxicity grade 2: 0 n (%)
  Treatment-related cutaneous squamous cell carcinoma, toxicity grade 3: 20 (11) n (%)
  Treatment-related fatigue, grade 2 or higher, Total: 14 (8) n (%)
  Treatment-related fatigue, toxicity grade 2: 12 (7) n (%)
  Treatment-related fatigue, toxicity grade 3: 2 (1) n (%)
  Treatment-related pyrexia, grade 2 or higher, Total: (6) n (%)
  Treatment-related pyrexia, toxicity grade 2: 10 (5) n (%)
  Treatment-related pyrexia, toxicity grade 3: 1 (<1) n (%)
[1]
  Non-cutaneous SCC: not observed
  Patients with keratoacanthoma: three
  Photosensitivity: not observed
  Recurrence or metastasis of cutaneous SCC after local excision: no recurrence or metastasis was observed
[2]; 53 of 56 patients
  Patients with decrease in mean SUVmax of tumour FDG uptake vs baseline: 95%
[2]; 56 patients
  Median decrease in mean SUVmax of tumour FDG uptake: 60%
  Range of percentage change from baseline in mean SUVmax: −100% to 19
[3]; RP2D
  Patients achieving complete resolution of all brain lesions: four of ten
[3]; among patients with responding brain lesions
  Patients with decreasing size of extracranial metastases: all nine
[3]; [9]
  Patients with site of progression in extracranial sites alone: three
  Patients with site of progression in the brain alone: three
[3]; n=10
  Survival at 5 months: All patients were alive at 5 months
[3]; remains on study at 19 months
  Time at which the most durable responder met criteria for progressive disease: 15 months
[4]; V600K, all dose levels, nine patients
  Patients who received treatment for at least 6 months: 50%
[4]; three patients with non-V600 or complex BRAF mutations
  Responses: no responses were observed
[5]
  Responses: no responses were observed
[6]
  Penetration of the blood-brain barrier: neither vemurafenib nor dabrafenib demonstrate penetration
[6]; preclinical, after single-dose administration, ref unpublished data
  Penetration of the intact blood–brain barrier by the parent drug: minimal penetration

## CCCS(=O)(=O)Nc1ccc(F)c(C(=O)c2c[nH]c3ncc(-c4ccc(Cl)cc4)cc23)c1F [vemurafenib]
[7]; Phase III, first-line vs dacarbazine, V600E mutant metastatic melanoma
  Reduction in risk of death: 63%
[7]; V600E BRAF-mutant metastatic melanoma, Phase I
  Unconfirmed responses: 81%
[7]; V600E-mutant BRAF metastatic melanoma, Phase III vs dacarbazine
  Confirmed response rate: 48%
[7]
  Photosensitivity: commonly reported
[7]; ten of 336 patients carrying the V600K mutation, Phase III
  Response rate: 40%
[6]
  Penetration of the blood-brain barrier: neither vemurafenib nor dabrafenib demonstrate penetration
[8]
  Inhibition in cell line with K601E mutation: less inhibition
